Structures are written as SMILES. Active and inactive are the calls of the source. The calls are words filed in the database; no cut-off is given here.

The species entered for data set [1] is Homo sapiens. Briefly: Selectivity ratio of IC50 for c-kit (unknown origin) to IC50 for His-tagged recombinant human TYK2 pseudokinase JH2 domain (575-869 residues) incubated for 1 hr by HTRF assay. The following applies: tested as the 2H-labelled form.
Data set [2] is filed under the species Homo sapiens. Briefly: Selectivity ratio of IC50 for JAK1/JAK3 in human PBMC assessed as decrease in IL2-induced STAT5 phosphorylation in CD3+ T cells to IC50 for TYK2 JH2 domain in human PBMC assessed as decrease in IFNalpha-induced STAT5 phosphorylation. The class given is cell-based. To be noted: tested as the 2H-labelled form. The essentials: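 Human PBMC were stimulated with IL-2 (JAK1/JAK3) or IFNα (TYK2), and STAT5 phosphorylation in CD3⁺ T-cells was the end point. The ratio is IL-2 IC50 over IFNα IC50, with means from at least three separate experiments.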

The species entered for data set [3] is Homo sapiens. Briefly: Selectivity ratio of IC50 for JAK2 in GM-CSF-stimulated human TF-1 cells to IC50 for TYK2 JH2 domain in human PBMC assessed as decrease in IFNalpha-induced STAT5 phosphorylation. To be noted: tested as the 2H-labelled form.
For a further data set, the target named is JAK3/JAK1 (Homo sapiens, UniProt P23458+P52333). Put plainly: Inhibition of JAK1/JAK3 in human PBMC assessed as decrease in IL2-induced STAT5 phosphorylation in CD3+ T cells preincubated for 1 hr followed by stimulation with IL2 for 15 mins by flow cytometry. Format: cell-based. The essentials:
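Human cytokine signalling assay: IL-2 stimulation (JAK1/JAK3), with STAT5 phosphorylation in CD3⁺ T-cells measured as the end point. Read as IC50; mean of at least three separate experiments.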

Data set [4] addresses Tyrosine-protein kinase JAK2 (Homo sapiens, UniProt O60674). Briefly: Inhibition of JAK2 in GM-CSF-stimulated human TF-1 cells. Format: cell-based.
The target of data set [5] is T1, Tyrosine-protein kinase JAK3 (Homo sapiens, UniProt P52333).
T1 sequence (P52333 whole entry): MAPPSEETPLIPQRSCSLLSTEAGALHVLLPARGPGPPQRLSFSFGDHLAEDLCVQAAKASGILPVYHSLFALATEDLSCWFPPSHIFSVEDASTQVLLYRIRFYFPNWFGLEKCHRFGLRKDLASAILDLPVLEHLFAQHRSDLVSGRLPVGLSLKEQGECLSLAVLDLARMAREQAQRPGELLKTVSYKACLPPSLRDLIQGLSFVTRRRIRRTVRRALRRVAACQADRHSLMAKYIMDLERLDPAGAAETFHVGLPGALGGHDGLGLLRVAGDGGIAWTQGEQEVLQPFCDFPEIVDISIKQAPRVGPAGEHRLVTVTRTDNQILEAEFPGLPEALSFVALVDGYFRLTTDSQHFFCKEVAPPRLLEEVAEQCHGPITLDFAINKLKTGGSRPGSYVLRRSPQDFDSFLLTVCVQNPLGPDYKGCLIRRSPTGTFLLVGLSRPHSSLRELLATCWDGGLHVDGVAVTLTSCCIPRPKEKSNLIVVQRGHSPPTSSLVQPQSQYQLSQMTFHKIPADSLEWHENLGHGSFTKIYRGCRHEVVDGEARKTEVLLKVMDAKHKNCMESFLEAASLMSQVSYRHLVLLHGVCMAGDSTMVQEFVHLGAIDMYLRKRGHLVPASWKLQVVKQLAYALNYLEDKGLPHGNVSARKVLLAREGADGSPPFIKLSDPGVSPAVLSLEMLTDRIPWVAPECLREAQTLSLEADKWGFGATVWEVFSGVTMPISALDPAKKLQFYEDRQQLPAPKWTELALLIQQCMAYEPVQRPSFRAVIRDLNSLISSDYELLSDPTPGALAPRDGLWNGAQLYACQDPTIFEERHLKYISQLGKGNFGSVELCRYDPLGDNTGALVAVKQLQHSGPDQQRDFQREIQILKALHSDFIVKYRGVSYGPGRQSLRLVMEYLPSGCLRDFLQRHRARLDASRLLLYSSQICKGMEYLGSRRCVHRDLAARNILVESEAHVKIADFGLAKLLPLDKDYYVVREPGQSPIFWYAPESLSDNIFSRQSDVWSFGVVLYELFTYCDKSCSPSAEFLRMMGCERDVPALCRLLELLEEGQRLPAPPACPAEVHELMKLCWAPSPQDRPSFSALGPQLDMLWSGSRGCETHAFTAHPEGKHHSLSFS
Briefly: Inhibition of fluorescein labeled probe binding to human recombinant JAK3 JH1 domain incubated for 1 hr by HTRF assay. A digest of the protocol: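 HTRF competition binding assay: displacement of a fluorescent probe from human recombinant JAK3 JH1 domain. IC50 for 50% inhibition of HTRF signal derived by nonlinear regression.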

Data set [6] concerns the target Non-receptor tyrosine-protein kinase TYK2 (Homo sapiens, UniProt P29597). Briefly: Inhibition of TYK2 in human whole blood assessed as decrease in IFNalpha-induced STAT5 phosphorylation preincubated for 1 hr followed by stimulation with IFN-alpha for 15 mins by fluorescence analysis. The class given is tissue-based. The essentials:
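Human whole blood stimulated with IFNα; STAT5 phosphorylation was read in cells by staining and flow cytometry. IC50 from dose–response; mean of at least three experiments.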

Data set [7] is described as follows: Metabolic stability in mouse liver microsomes assessed as compound remaining incubated for 10 mins. Format: ADME, Microsome. To be noted: read-out: Stability. A digest of the protocol:
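Mouse liver microsomal stability, reported as percent of parent remaining after a 10 min incubation. Values are means of at least three experiments unless otherwise noted.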

The target in data set [8] is Voltage-gated inwardly rectifying potassium channel KCNH2 (Homo sapiens, UniProt Q12809). Briefly: Inhibition of human ERG by in vitro ion channel flux assay.
Data set [9] addresses Non-receptor tyrosine-protein kinase TYK2 (Mus musculus, UniProt Q9R117). Briefly: Inhibition of TYK2 in mouse whole blood assessed as decrease in IFNalpha-induced STAT1 phosphorylation preincubated for 1 hr followed by stimulation with IFN-alpha for 15 mins by fluorescence analysis. The class given is tissue-based. The essentials:
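Mouse whole blood stimulated with IFNα; STAT1 phosphorylation was measured by cellular staining and flow cytometry. Read as IC50.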

A short description of data set [10]: Permeability coefficient, Kp across apical to basolateral side in human Caco2 cells. Format: ADME, cell-based. The following applies: Caco-2, read-out: permeability. A digest of the protocol: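 Caco-2 monolayer permeability measured in both directions, apical-to-basal and basal-to-apical, reported as Pc in nm/s. An efflux ratio was calculated from the two directions.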

A further data set has as its target JAK1/TYK2 (Homo sapiens, UniProt P23458+P29597). Put plainly: Inhibition of JAK1/TYK2 in human Kit225 T cells assessed as inhibition of STAT phosphorylation by luciferase reporter assay. Format: cell-based. A digest of the protocol:
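T-cells carrying a stably integrated STAT-dependent luciferase reporter were stimulated with IFNα or IL-23 to measure TYK2/JAK1-dependent signalling. Dose–response curves gave IC50.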

For data set [11], the system named is Mus musculus. Briefly: Protection against IL23-induced acanthosis in C57BL/6 mouse assessed as reduction in ear swelling compound dosed orally via gavage bid for 9 days with first dose given prior to first IL23 challenge and twice a day thereafter by caliper method. Format: functional, organism-based. The following applies: tested as the 2H-labelled form.
The subject of data set [12] is Mus musculus. Put plainly: Protection against IL23-induced acanthosis C57BL/6 mouse assessed as inhibition of inflammatory cellular infiltration at 30 mg/kg, po via gavage bid for 9 days with first dose given prior to first IL23 challenge and twice a day thereafter by H and E staining based analysis. The class given is functional, organism-based. The following applies: tested as the 2H-labelled form. A digest of the protocol:
(§1)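 IL-23 was injected intradermally into mouse ears repeatedly to drive acanthosis. Test agent was given orally twice daily for 9 days at 7.5, 15 or 30 mg/kg in EtOH:TPGS:PEG300 (5:5:90), with an anti-IL-23 adnectin as positive control. Epidermal hyperplasia and cellular infiltration were scored histologically. Eight mice per group; means ± SEM; one-way ANOVA.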

Data set [13] relates to Mus musculus. Put plainly: Protection against IL23-induced acanthosis C57BL/6 mouse assessed as reduction in ear swelling at 30 mg/kg, po via gavage bid for 9 days with first dose given prior to first IL23 challenge and twice a day thereafter by caliper method. To be noted: tested as the 2H-labelled form. Format: functional, organism-based.
The subject of data set [14] is Mus musculus. Briefly: Protection against IL23-induced acanthosis C57BL/6 mouse assessed as inhibition in IL-21 mRNA expression in ear skin compound dosed orally via gavage bid for 9 days with first dose given prior to first IL23 challenge and twice a day thereafter by qRT-PCR analysis. The following applies: tested as the 2H-labelled form. Format: functional, organism-based. A digest of the protocol:
(§2)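 IL-23 was injected intradermally and repeatedly into mouse ears to induce psoriasis-like acanthosis. Compound was given orally twice daily for 9 days in EtOH:TPGS:PEG300 (5:5:90), at 7.5, 15 and 30 mg/kg. Skin biopsies were analysed for cytokine transcripts (IL-17A, IL-21, IL-12/IL-23 subunits) by quantitative PCR. Eight mice per group.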

Data set [15] deals with Mus musculus. Put plainly: Protection against IL23-induced acanthosis C57BL/6 mouse assessed as inhibition in IL-23 mRNA expression in ear skin compound dosed orally via gavage bid for 9 days with first dose given prior to first IL23 challenge and twice a day thereafter by qRT-PCR analysis. To be noted: tested as the 2H-labelled form. The class given is functional, organism-based. The essentials: as §2

Data set [16] has as its system Mus musculus. Put plainly: Protection against IL23-induced acanthosis C57BL/6 mouse assessed as inhibition of inflammatory cellular infiltration compound dosed orally via gavage bid for 9 days with first dose given prior to first IL23 challenge and twice a day thereafter by H and E staining based analysis. Format: functional, organism-based. The following applies: tested as the 2H-labelled form. The essentials: as §1

Data set [17] has as its system Mus musculus. Put plainly: Protection against IL23-induced acanthosis C57BL/6 mouse assessed as inhibition in IL-17A mRNA expression in ear skin compound dosed orally via gavage bid for 9 days with first dose given prior to first IL23 challenge and twice a day thereafter by qRT-PCR analysis. Format: functional, organism-based. The following applies: tested as the 2H-labelled form. The essentials:
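Mice given repeated intradermal IL-23 injections into the ears to induce acanthosis. Oral dosing twice daily for 9 days at 7.5, 15 or 30 mg/kg in 5:5:90 EtOH:TPGS:PEG300 vehicle; anti-IL-23 adnectin served as positive control. Skin biopsies analysed by quantitative PCR for IL-17A expression. Eight mice per group; means ± SEM; one-way ANOVA.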

The subject of data set [18] is Mus musculus. Briefly: Protection against IL23-induced acanthosis C57BL/6 mouse assessed as inhibition in IL-12 mRNA expression in ear skin compound dosed orally via gavage bid for 9 days with first dose given prior to first IL23 challenge and twice a day thereafter by qRT-PCR analysis. The following applies: tested as the 2H-labelled form. The class given is functional, organism-based. A digest of the protocol:
as §2

For data set [19], the system named is Mus musculus. Briefly: Protection against IL23-induced acanthosis C57BL/6 mouse assessed as inhibition in epidermal hyperplasia compound dosed orally via gavage bid for 9 days with first dose given prior to first IL23 challenge and twice a day thereafter by H and E staining based analysis. To be noted: tested as the 2H-labelled form. The class given is functional, organism-based. The essentials:
(§3)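 IL-23 was injected intradermally and repeatedly into mouse ears. Compound was dosed orally twice daily for 9 days in EtOH:TPGS:PEG300 (5:5:90), at 7.5, 15 or 30 mg/kg. Histological scoring covered epidermal hyperplasia and inflammatory infiltration. Eight mice per group; means ± SEM; one-way ANOVA.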

Data set [20] concerns Mus musculus. Put plainly: Protection against IL23-induced acanthosis C57BL/6 mouse assessed as reduction in ear swelling at 15 mg/kg, po via gavage bid for 9 days with first dose given prior to first IL23 challenge and twice a day thereafter by caliper method. Format: functional, organism-based. The following applies: tested as the 2H-labelled form.
Data set [21] concerns Mus musculus. Put plainly: Protection against IL23-induced acanthosis C57BL/6 mouse assessed as inhibition in epidermal hyperplasia at 30 mg/kg, po via gavage bid for 9 days with first dose given prior to first IL23 challenge and twice a day thereafter by H and E staining based analysis. The class given is functional, organism-based. The following applies: tested as the 2H-labelled form. The essentials: as §3

Sequence of Tyrosine-protein kinase JAK2 (O60674 whole entry): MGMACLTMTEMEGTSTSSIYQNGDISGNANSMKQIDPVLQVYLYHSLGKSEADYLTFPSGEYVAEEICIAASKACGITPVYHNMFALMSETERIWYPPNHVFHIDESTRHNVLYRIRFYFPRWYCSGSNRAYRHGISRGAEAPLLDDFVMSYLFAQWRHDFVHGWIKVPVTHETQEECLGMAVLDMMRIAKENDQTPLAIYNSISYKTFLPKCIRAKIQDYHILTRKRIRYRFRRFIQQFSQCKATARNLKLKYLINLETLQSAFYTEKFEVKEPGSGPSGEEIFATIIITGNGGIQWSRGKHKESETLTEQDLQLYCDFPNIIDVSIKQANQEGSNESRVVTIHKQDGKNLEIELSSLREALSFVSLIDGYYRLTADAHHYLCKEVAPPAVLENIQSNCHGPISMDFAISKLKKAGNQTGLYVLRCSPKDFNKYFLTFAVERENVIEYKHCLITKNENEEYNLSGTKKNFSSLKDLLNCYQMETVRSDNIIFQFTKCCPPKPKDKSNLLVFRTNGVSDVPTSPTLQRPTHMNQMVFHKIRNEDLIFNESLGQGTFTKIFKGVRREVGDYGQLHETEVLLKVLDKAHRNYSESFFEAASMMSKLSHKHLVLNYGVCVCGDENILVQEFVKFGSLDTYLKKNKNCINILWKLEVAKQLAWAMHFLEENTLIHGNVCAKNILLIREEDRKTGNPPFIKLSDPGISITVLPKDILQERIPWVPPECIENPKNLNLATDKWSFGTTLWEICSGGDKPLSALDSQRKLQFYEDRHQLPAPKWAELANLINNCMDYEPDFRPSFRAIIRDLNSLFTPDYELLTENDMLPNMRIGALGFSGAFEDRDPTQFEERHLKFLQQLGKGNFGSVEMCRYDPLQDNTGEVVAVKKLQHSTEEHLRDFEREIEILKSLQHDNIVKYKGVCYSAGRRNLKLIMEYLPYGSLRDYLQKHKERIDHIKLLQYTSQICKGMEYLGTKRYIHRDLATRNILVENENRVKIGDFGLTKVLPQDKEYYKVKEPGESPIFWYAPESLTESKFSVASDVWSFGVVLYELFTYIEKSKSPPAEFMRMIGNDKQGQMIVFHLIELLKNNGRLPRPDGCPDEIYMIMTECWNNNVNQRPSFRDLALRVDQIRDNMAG
Sequence of JAK1/TYK2 (P23458 whole entry): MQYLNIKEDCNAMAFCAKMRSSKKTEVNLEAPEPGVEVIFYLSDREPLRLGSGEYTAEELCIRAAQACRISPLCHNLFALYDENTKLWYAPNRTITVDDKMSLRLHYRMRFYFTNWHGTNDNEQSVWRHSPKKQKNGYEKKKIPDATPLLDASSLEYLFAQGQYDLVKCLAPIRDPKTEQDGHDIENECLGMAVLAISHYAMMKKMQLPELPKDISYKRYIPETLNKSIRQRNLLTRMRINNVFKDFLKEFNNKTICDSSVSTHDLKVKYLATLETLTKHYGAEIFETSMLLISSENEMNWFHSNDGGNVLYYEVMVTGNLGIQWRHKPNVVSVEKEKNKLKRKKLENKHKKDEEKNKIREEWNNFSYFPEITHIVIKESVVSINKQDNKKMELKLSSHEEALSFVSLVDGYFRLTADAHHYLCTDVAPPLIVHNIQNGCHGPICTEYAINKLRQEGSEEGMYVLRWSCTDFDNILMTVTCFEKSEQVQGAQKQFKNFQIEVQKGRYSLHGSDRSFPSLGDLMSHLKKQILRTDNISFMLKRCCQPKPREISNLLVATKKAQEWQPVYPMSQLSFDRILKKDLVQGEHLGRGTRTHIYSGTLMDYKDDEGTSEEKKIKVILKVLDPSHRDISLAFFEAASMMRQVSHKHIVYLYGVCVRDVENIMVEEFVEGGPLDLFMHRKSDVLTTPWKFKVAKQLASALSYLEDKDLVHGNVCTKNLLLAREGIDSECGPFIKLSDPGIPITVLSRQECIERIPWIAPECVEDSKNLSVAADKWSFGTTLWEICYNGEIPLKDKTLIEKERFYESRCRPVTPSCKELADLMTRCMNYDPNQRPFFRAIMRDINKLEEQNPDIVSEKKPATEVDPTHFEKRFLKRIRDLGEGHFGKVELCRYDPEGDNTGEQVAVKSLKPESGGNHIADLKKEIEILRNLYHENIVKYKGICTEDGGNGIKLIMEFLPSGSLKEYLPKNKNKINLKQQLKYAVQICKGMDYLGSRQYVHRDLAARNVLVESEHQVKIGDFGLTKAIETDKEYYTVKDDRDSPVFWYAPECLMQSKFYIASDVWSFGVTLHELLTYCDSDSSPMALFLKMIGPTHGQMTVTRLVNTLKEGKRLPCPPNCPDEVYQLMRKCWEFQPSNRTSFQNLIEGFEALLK
Sequence of JAK1/TYK2 (P29597 whole entry): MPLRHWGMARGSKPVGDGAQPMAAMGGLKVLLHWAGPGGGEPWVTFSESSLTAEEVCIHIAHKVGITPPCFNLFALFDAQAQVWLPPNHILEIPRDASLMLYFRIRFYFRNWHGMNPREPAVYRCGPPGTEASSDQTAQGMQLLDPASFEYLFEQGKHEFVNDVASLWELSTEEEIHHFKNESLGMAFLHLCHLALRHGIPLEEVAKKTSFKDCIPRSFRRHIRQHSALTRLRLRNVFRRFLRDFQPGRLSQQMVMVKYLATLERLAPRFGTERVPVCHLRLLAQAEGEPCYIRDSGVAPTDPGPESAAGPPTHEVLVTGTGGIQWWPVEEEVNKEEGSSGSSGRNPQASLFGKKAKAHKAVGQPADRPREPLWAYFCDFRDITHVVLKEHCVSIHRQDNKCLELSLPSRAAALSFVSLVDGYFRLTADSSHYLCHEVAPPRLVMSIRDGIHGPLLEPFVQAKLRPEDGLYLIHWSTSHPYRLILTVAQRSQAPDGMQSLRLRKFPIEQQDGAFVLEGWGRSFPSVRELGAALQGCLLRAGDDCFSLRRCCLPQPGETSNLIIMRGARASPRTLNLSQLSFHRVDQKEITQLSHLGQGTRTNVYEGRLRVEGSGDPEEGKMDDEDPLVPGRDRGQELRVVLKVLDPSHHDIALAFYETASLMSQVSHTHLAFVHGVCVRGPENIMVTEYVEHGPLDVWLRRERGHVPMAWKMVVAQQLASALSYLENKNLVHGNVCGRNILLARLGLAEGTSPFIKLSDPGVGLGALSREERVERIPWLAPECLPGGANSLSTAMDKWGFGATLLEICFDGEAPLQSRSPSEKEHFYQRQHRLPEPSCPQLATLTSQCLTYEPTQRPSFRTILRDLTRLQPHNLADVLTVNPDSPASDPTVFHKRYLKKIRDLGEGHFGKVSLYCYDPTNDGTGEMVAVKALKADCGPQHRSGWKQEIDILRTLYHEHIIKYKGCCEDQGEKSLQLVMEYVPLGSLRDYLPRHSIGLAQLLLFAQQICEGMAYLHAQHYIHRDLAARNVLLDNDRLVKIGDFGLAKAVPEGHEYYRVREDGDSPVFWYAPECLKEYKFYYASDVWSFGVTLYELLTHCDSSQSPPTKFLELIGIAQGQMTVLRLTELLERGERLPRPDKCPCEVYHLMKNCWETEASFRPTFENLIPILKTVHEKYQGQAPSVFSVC
Sequence of Non-receptor tyrosine-protein kinase TYK2 (Mus musculus, UniProt Q9R117) (Q9R117 whole entry): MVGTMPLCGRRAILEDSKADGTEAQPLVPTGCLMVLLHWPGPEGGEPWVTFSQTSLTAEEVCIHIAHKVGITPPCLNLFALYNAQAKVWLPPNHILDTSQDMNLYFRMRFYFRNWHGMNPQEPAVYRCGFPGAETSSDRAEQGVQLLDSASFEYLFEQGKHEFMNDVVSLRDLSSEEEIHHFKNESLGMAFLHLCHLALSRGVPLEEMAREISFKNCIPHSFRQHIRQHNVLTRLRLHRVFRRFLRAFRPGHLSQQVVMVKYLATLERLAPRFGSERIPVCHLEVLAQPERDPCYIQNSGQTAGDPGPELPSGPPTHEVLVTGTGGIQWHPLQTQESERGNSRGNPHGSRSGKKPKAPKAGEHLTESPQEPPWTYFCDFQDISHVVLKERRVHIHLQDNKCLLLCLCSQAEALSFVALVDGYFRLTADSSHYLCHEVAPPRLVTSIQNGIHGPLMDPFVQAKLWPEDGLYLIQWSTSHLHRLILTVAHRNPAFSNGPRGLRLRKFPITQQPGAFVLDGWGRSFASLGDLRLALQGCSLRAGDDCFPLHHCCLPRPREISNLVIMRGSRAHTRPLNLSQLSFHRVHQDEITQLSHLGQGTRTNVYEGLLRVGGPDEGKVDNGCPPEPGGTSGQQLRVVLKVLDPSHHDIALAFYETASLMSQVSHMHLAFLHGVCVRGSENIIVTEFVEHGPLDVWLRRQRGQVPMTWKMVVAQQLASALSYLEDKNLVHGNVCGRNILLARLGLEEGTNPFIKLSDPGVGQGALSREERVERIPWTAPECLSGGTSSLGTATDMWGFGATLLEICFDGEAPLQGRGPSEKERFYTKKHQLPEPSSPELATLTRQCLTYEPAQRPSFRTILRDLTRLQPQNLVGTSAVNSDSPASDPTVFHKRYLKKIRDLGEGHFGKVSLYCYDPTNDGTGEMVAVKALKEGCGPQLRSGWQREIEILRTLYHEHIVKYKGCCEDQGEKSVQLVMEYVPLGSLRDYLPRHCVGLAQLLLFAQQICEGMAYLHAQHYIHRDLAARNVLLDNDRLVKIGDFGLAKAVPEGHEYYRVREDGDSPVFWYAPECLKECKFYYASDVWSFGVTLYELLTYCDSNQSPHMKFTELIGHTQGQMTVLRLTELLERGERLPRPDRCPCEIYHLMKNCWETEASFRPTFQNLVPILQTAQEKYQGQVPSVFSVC
Sequence of JAK3/JAK1 (P23458 whole entry, one chain of several): as the sequence (P23458 whole entry) above
Sequence of Non-receptor tyrosine-protein kinase TYK2 (Homo sapiens, UniProt P29597) (P29597 whole entry): as the sequence (P29597 whole entry) above

With `CNC(=O)c1nnc(Nc2ccccn2)cc1Nc1ccccc1S(C)(=O)=O`, the Ratio IC50 was 690 in the data set listed under Homo sapiens [1], 210 in the data set listed under Homo sapiens [2] and 270 in the data set filed under Homo sapiens [3].

In the case of `[2H]C([2H])([2H])NC(=O)c1nnc(Nc2ccccn2)cc1Nc1ccccc1S(C)(=O)=O`, the values for the IC50 (at JAK3/JAK1; in data set [4]; in data set [5]) were 5700 nM, 2700 nM and greater than 10000 nM, respectively.

Consider `CNC(=O)c1cnc(Nc2ccc(C(F)(F)F)cn2)cc1Nc1cccc(-c2ncn(C)n2)c1OC`, for which the IC50 amounted to 69 nM in [6], 16000 nM in [8], 700 nM in data set [9] and 12 nM on JAK1/TYK2. Moreover, the remaining at 10 min in [7] turned out to be 78%. In data set [10], the Papp A→B turned out to be 1.6 ×10⁻⁶ cm/s.

On to `CNC(=O)c1nnc(NC(=O)C2CC2)cc1Nc1cccc(-c2ncn(C)n2)c1OC`, for which the Activity result in the data set with Mus musculus [11], with Mus musculus [14], in the data set on Mus musculus [15], in the data set on Mus musculus [16], in the data set with Mus musculus [17] and in the data set with Mus musculus [18] was “Dose-dependent effect” throughout. Also, the Activity entry in the data set on Mus musculus [19] is “Dose-dependent effect”. Also, the outcome with Mus musculus [12], in the data set with Mus musculus [13], in the data set on Mus musculus [20] and with Mus musculus [21] was Active.

The record behind these values is ChEMBL document CHEMBL4376812 (J Med Chem, 2019).
